Laboratory results from ChEMBL document CHEMBL5705905, “Pharmacological targeting of kinases MST1 and MST2 augments tissue repair and regeneration” (Sci Transl Med, 2016).
Blank lines part the entries; values can stand above or below the molecule they belong to. Calls of active or inactive are those of the source. No cut-off for these calls is given here.

Key:
[1] = target: T1, Serine/threonine-protein kinase 3 (Homo sapiens, UniProt Q13188); assay: Inhibition of recombinant His-tagged full-length MST2 (unknown origin) expressing in Escherichia coli assessed as GST-tagged MOB1a phosphorylation level incubated for 30 mins by immunoblot analysis
T1 sequence (Q13188 whole entry): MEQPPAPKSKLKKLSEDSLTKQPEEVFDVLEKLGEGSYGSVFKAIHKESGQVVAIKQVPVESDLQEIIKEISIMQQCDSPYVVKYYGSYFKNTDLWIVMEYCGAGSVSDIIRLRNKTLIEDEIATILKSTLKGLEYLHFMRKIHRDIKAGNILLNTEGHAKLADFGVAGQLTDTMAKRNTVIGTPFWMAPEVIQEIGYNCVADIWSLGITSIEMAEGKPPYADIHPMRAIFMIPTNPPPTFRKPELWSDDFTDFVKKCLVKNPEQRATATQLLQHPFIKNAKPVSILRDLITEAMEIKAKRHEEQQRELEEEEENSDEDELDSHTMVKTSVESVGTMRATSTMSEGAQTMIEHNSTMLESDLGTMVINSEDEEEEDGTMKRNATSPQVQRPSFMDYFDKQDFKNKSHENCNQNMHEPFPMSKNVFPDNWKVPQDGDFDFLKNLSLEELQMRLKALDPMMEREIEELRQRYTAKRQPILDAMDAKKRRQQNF

[2] = tested on: Mus musculus; assay: Protection against APAP induced liver injury in mouse assessed as liver centrilobular necrosis at 250 mg/kg, ip administered at 1.5 hrs; assay type: functional
In short: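 Wild-type mice were given APAP orally. NAC at 250 mg/kg was then injected intraperitoneally at 1.5, 2.5 or 3.5 h after APAP. Liver centrilobular necrosis was then assessed.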

[3] = tested on: Mus musculus; assay: Protection against APAP induced liver injury in mouse assessed as liver centrilobular necrosis at 250 mg/kg, ip administered at 3.5 hrs; assay type: functional, organism-based
[4] = tested on: Mus musculus; assay: Protection against APAP induced liver injury in mouse assessed as decrease in ALT level at 250 mg/kg, ip administered at 1.5 hrs; assay type: functional, organism-based; conditions: Serum
[5] = tested on: Mus musculus; assay: Protection against APAP induced liver injury in mouse assessed as liver centrilobular necrosis at 250 mg/kg, ip administered at 2.5 hrs; assay type: functional, organism-based
[6] = tested on: Mus musculus; assay: Protection against APAP induced liver injury in mouse assessed as decrease in ALT level at 250 mg/kg, ip administered at 2.5 hrs; assay type: functional, organism-based; conditions: Serum

Compound: CN1C(=O)c2sccc2N(C)c2nc(Nc3ccc(S(C)(=O)=O)cc3)ncc21
IC50 [1]: 596 nM

Compound: CC(=O)N[C@@H](CS)C(=O)O [ACETYLCYSTEINE]
Activity [2]: Active
Activity ([2]; record 2): 80%
Activity [3]: inactive
Activity [4]: Active
Activity [5]: inactive
Activity [6]: Active

More lines, in order of falling IC50 [1], values ahead:

IC50 [1]: 3840 nM
Compound: CN1CCC(NS(=O)(=O)c2ccc(Nc3ncc4c(n3)N(C)c3ccsc3C(=O)N4C)cc2)CC1

IC50 [1]: 1160 nM
Compound: CSc1ccc(Nc2ncc3c(n2)N(C)c2ccsc2C(=O)N3C)cc1

IC50 [1]: 207 nM
Compound: CN1C(=O)c2sccc2N(C)c2nc(Nc3ccc(S(=O)(=O)NC4CC4)cc3)ncc21
